For data set [1], the system named is Human immunodeficiency virus 1. The data set can be described thus: Inhibition of viral replication by XTT endpoint. In kind it is functional. Particulars: read-out: ED50 (the source's name). In outline: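 CEM-SS cells (5000/well) in RPMI with 10% fetal calf serum infected with HIV-1 RF at multiplicity 0.04; compound from DMSO stock, final DMSO at most 0.125%. After 6 days at 37 °C, XTT/PMS added for 4 h; formazan read at 450 nm against 650 nm reference. ED50 = concentration restoring formazan in infected cells to 50% of control cells; mean of two determinations.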
For orientation: Tetrazolium dyes change colour on reduction, which living cells bring about.

The target of data set [2] is Human immunodeficiency virus type 1 protease (Human immunodeficiency virus 1, UniProt Q72874). As to the kind of experiment: In vitro inhibition of HIV-1 protease. In outline:
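HPLC-monitored cleavage of peptide H2N-Val-Ser-Gln-Asn-(β-naphthylalanine)-Pro-Ile-Val-OH (0.45 mM final) by purified recombinant HIV-1 protease (1-10 nM final; E. coli maltose-binding-protein fusion, cleaved off, 99% pure). Buffer 50 mM sodium acetate, 1 mg/mL BSA, pH 5.5; DMSO stock. 30 min at 37 °C, quenched with phosphoric acid. Screened at 0.1, 1, 10 μM, then IC50 from five concentrations.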

The subject of data set [3] is Human immunodeficiency virus 1. As to the kind of experiment: The concentration was measured on HIV-1 IIIB virus. In kind it is functional. Particulars: read-out: ED50 (the source's name). In outline:
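Human PBMCs, PHA-stimulated, infected with HIV-1 IIIB at m.o.i. 0.001–0.02 and kept with graded compound. Half the medium was replaced with fresh compound-containing medium on day 3. p24 in supernatant measured by ELISA at day 7; ED50 = dose giving 50% p24 reduction relative to control wells; n = 2.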

Data set [4] concerns Human immunodeficiency virus 2. As to the kind of experiment: The concentration was measured on HIV-2CBL-20 virus. In kind it is functional. Particulars: read-out: ED50 (the source's name). In outline:
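HIV-2 CBL-20 infection of CEM-SS cells (5000/well) at multiplicity 0.04, in RPMI with 10% fetal calf serum; final DMSO at most 0.125%. Incubated 6 days at 37 °C, 5% CO2, then 4 h with XTT/PMS; absorbance at 450 nm (650 nm reference). ED50 from formazan relative to uninfected controls; n = 7.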

In data set [5] the target is Cathepsin D (Homo sapiens, UniProt P07339). The data set can be described thus: The inhibitory concentration value was measured on Human cathepsin D at 31000 nM. The method, boiled down:
(§1)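 Spectrophotometric assay at 37 °C in 0.1 M formate, pH 3, with chromogenic peptide H-Pro-Thr-Glu-Phe-p-nitro-Phe-Arg-Leu-OH at 0.32 mM final. Reaction started with enzyme: 0.36 units of human liver cathepsin D or 0.03 units of porcine stomach pepsin. Absorbance at 310 nm followed for 20 min; buffer-only controls; highest concentration tested 31000 nM.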

In data set [6] the target is T1, Renin (Homo sapiens, UniProt P00797).
T1 sequence (P00797 whole entry): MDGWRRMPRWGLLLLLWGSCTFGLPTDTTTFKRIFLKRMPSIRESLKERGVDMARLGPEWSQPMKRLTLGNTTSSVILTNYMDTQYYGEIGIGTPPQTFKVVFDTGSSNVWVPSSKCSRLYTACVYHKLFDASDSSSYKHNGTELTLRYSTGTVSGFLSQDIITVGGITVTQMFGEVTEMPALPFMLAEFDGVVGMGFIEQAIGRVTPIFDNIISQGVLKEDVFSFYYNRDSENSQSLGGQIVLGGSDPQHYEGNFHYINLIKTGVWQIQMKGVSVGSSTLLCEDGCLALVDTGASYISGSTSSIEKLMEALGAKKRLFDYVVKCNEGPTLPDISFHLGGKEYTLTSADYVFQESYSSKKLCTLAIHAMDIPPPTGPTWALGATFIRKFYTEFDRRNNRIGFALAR
The data set can be described thus: The inhibitory concentration value was measured on Human renin at 100000 nM.

Data set [7] is described as follows: The maximum plasma concentration was measured on rats after oral administration. In kind it is ADME, organism-based. On the set-up: route oral. Particulars: rat. In outline:
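Fasted male Sprague-Dawley rats dosed by gavage as a suspension in 0.2% carboxymethyl cellulose or an ethanol solution: [3H] compound at 1.3 μmol/kg (n = 3) or unlabeled at 22 μmol/kg (n = 2). Plasma quantified by thin-layer radiochromatography (LLOQ 1 nM) or LC/MS/MS (LLOQ 10 nM). Cmax given as mean ± SEM, n = 5.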

Data set [8] concerns the target Pepsin A (Sus scrofa, UniProt P00791). The data set can be described thus: The inhibitory concentration value was measured on porcine pepsin at 31000 nM. In outline: as §1
The nature of data set [9]: The biological half life (t1/2) was measured on rats after intravenous administration. In kind it is ADME, organism-based. Particulars: rat, in vivo. The method, boiled down: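 Male Sprague-Dawley rats (200–350 g), jugular-cannulated, fasted overnight, given an ethanol solution infused iv over 5 min: [3H] compound at 1.3 μmol/kg (n = 3) or unlabeled at 9 μmol/kg (n = 2). Plasma measured by radio-TLC or LC/MS/MS. Half-life by model-independent analysis; mean ± SEM, n = 5.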

A short description of data set [10]: The oral bioavailability was measured on rats after oral administration. The format is ADME, organism-based. Particulars: rat, in vivo, read-out: Bioavailabiility. The method, boiled down: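 Male Sprague-Dawley rats (200-350 g), jugular cannula placed the day before, fasted overnight, water ad libitum. [3H]-labelled compound 1.3 μmol/kg iv and po (n = 3 per route, TLRC plasma assay), or unlabelled 9 μmol/kg iv and 22 μmol/kg oral (n = 2 per route, LC/MS/MS). Dosing was iv in ethanol over 5 min and oral by gavage as 0.2% CMC suspension or ethanol solution.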

Broadly, the IC50 is the point on the concentration scale where inhibition reaches its midpoint. Broadly, the Cmax is the maximum level reached in the sampled fluid or tissue. In general, half-life refers to the time in which the quantity being followed falls by half. A lower half-life goes with rapid decline.

Bounds are passed on as bounds.

Chain of Cathepsin D (P07339 65-162 limits assumed): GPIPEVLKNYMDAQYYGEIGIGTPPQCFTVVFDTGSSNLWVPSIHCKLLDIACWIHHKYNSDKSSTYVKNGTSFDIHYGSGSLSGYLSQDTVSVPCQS
Chain of Cathepsin D (P07339 169-412 limits assumed): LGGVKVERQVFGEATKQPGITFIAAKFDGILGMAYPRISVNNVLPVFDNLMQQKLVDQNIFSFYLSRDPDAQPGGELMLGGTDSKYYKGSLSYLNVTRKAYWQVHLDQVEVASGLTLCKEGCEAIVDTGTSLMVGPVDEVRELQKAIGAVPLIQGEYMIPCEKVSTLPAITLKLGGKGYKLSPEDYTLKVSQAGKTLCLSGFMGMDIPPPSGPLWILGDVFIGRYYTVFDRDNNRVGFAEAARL
Chain of Pepsin A (P00791 whole entry, the tested form may be a part): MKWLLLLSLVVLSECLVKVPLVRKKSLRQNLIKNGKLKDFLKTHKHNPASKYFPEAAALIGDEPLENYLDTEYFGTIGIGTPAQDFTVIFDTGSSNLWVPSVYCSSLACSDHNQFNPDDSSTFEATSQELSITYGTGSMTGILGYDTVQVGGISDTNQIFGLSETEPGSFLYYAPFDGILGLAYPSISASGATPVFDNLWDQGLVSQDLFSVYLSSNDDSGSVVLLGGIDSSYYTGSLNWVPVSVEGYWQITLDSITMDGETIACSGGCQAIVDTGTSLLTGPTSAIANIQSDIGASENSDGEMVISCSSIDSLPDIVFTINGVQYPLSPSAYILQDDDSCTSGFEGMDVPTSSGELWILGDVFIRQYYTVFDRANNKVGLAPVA

For the molecule `CC(C)(C)OC(=O)N[C@@H](Cc1ccccc1)[C@H](O)CNC[C@@H](O)[C@H](Cc1ccccc1)NC(=O)SC(C)(C)C`, the EC50 in data set [1] came out at 800 nM. The molecule further yielded an IC50 in data set [2] of 700 nM. As for `CC(C)(C)OC(=O)NC(Cc1ccc(O)cc1)[C@H](O)CNC[C@@H](O)[C@H](Cc1ccccc1)NC(=O)OC(C)(C)C` (stereo not given in full), the EC50 in [1] came to 60 nM. In data set [2], this molecule displayed an IC50 of 100 nM.

In turn, `CC(C)(C)OC(=O)N[C@@H](Cc1ccccc1)[C@H](O)CNC[C@@H](O)[C@@H](Cc1ccccc1)NC(=O)OC(C)(C)C` displayed an IC50 in data set [2] of 10000 nM. That is a double-digit micromolar value. Take `CN(C(=O)OC(C)(C)C)[C@@H](Cc1ccccc1)[C@H](O)CNC[C@@H](O)[C@H](Cc1ccccc1)NC(=O)OC(C)(C)C`: the EC50 in [1] is over 3000 nM. The same molecule displayed an IC50 in [2] of 8500 nM. Consider `CC(C)OC(=O)N[C@@H](Cc1ccccc1)[C@H](O)CNC[C@@H](O)[C@H](Cc1ccccc1)NC(=O)OC(C)C`, for which the EC50 in data set [1] is 1000 nM. Besides, 900 nM corresponded to half-maximal inhibition in [2] (IC50). Turning to `CC(C)(C)NC(=O)N[C@@H](Cc1ccccc1)[C@H](O)CNC[C@@H](O)[C@H](Cc1ccccc1)NC(=O)OC(C)(C)C`, the EC50 in data set [1] was found to be 160 nM. Also, the IC50 in data set [2] stood at 400 nM. Take `CC(C)(C)OC(=O)N[C@@H](Cc1ccccc1)[C@H](O)CNC[C@@H](O)[C@H](Cc1ccccc1)NC(=O)OC(C)(C)C`: the EC50 in data set [3] was found to be 25 nM; in data set [4], 170 nM; in data set [1], 80 nM. Besides, the 50% inhibitory concentration (IC50) in data set [5] is over 31000 nM; in data set [6], over 100000 nM; in data set [2] it was 125 nM; in data set [8], over 31000 nM. Also, the highest concentration (Cmax) in [7] came out at 240 nM. Moreover, the half-life in [9] stood at 4.2 h. In addition, the bioavailability in [10] worked out at 40%.

With `CCC(C)C(NC(=O)OC(C)(C)C)[C@H](O)CNC[C@@H](O)C(NC(=O)OC(C)(C)C)[C@@H](C)CC` (single isomer, unassigned), in [1], the EC50 amounted to 5300 nM. Also, the midpoint of inhibition in data set [2], the IC50, lay at 4500 nM. As to `CC(C)(C)CC(=O)N[C@@H](Cc1ccccc1)[C@H](O)CNC[C@@H](O)[C@H](Cc1ccccc1)NC(=O)OC(C)(C)C`, in data set [1], the EC50 came out at 1200 nM. Besides, the IC50 in [2] was 4000 nM. Regarding `CC(C)(C)OC(=O)N[C@@H](Cc1ccccc1)[C@H](O)CNC[C@H](O)[C@@H](Cc1ccccc1)NC(=O)OC(C)(C)C`, the IC50 in [2] is over 10000 nM.

With `CC(C)(C)OC(=O)N[C@H](CCNC[C@@H](O)[C@H](Cc1ccccc1)NC(=O)OC(C)(C)C)Cc1ccccc1`, the IC50 in [2] came to 2900 nM. On to `CC(C)(C)OC(=O)NC(CCc1ccccc1)[C@H](O)CNC[C@@H](O)[C@H](Cc1ccccc1)NC(=O)OC(C)(C)C` (stereo not given in full), for which the EC50 in data set [1] is 690 nM. Also, half-maximal inhibition in data set [2] (IC50) required 500 nM. In the case of `O=C(N[C@@H](Cc1ccccc1)[C@H](O)CNC[C@@H](O)[C@H](Cc1ccccc1)NC(=O)OCc1ccccc1)OCc1ccccc1`, the EC50 in [1] is over 5000 nM. In data set [2], this molecule showed an IC50 of 3400 nM. Take `CC(C)(C)OC(=O)NC(CC1CCCCC1)[C@H](O)CNC[C@@H](O)C(CC1CCCCC1)NC(=O)OC(C)(C)C` (stereo not given in full): the EC50 in data set [1] is 660 nM. For the same molecule, the IC50 in data set [2] came to 800 nM.

In [2], `CN(CC(O)[C@H](Cc1ccccc1)NC(=O)OC(C)(C)C)C[C@@H](O)[C@H](Cc1ccccc1)NC(=O)OC(C)(C)C` (stereo not given in full) registered a half-inhibitory concentration (IC50) of over 10000 nM. Same read-out and setting: with `CC(C)(C)COC(=O)N[C@@H](Cc1ccccc1)[C@H](O)CNC[C@@H](O)[C@H](Cc1ccccc1)NC(=O)OCC(C)(C)C` the figure was 6000 nM. Regarding `CC(C)(C)OC(=O)N[C@@H](Cc1ccccc1)[C@@H](O)CNCC(O)[C@@H](Cc1ccccc1)NC(=O)OC(C)(C)C` (stereo not given in full), the IC50 in data set [2] was over 10000 nM. With `CC(C)(C)OC(=O)N[C@@H](Cc1ccccc1)[C@@H](O)CNC[C@H](O)[C@H](Cc1ccccc1)NC(=O)OC(C)(C)C`, in [2], the concentration for half-maximal inhibition (IC50) is over 10000 nM. The molecule `CO[C@H](CNC[C@@H](O)[C@H](Cc1ccccc1)NC(=O)OC(C)(C)C)[C@H](Cc1ccccc1)NC(=O)OC(C)(C)C` had a half-inhibitory concentration (IC50) in data set [2] of over 10000 nM. The same measure, in the same setting: with `CC(C)(C)OC(=O)N[C@@H](Cc1ccccc1)[C@H](O)COC[C@@H](O)[C@H](Cc1ccccc1)NC(=O)OC(C)(C)C` the figure was over 10000 nM; with `CC(C)(C)OC(=O)N[C@@H](Cc1ccccc1)[C@H](O)CNC[C@H](O)[C@H](Cc1ccccc1)NC(=O)OC(C)(C)C`, 4500 nM.

Values taken from ChEMBL document CHEMBL1127539, “Aminodiol HIV protease inhibitors. 1. Design, synthesis, and preliminary SAR” (J Med Chem, 1994).
